Compounds with a hit are over-represented: about 2.3% of the library has one in this group of screens.
TRPC6 activator – activates the mouse TRPC6 cation channel; HEK293-TRPC6 membrane potential dye fluorescence; active compounds read high; B-score at 10 µM; actives 0.13% (n = 310,000); AID 2550;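 active = B-score of the integrated fluorescence ratio above library mean plus 3 SD, and starting fluorescence ratio within library mean plus 5 SD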;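 note: higher score means more depolarization so channel activation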
TRPC4 potent – allosteric potentiators of mouse TRPC4 channel; Q9QUQ5; HEK293 TRPC4beta/mu-opioid, DAMGO EC20, Fluo-4 Ca2+ flux; active compounds read high; B-score at 10 µM; actives 0.42% (n = 310,000); AID 2227;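 active = B-score of calcium response area above 5 SD of library B-scores, with initial fluorescence ratio within 5 SD of library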;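 note: B-score of integrated fluorescence ratio over time as area under calcium response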
TRPC6 inhibitor – blocks the mouse TRPC6 cation channel; B-score at 10 µM; actives 1.1% (n = 310,000); HEK293-TRPC6, membrane potential dye, ACh-evoked depolarization; active compounds read low; AID 2553; Q61143;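 active = B-score under library mean minus 3 SD, initial fluorescence not abnormally high, positive integrated signal ratio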;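 note: B-score derived from integrated fluorescence ratio over the kinetic read; more negative B-score means stronger inhibition of depolarization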
TRPC4 block – TRPC4 (mouse) channel inhibition. Q9QUQ5. HEK293 TRPC4beta/mu-opioid, DAMGO-evoked Fluo4 calcium flux; active compounds read low. B-score at 10 µM. actives 0.39% (n = 300,000). AID 2247;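 active = B-score over 3 SD under the library average, no early fluorescence shift, positive overall ratio signal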
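Assay system: HEK293 cells with stable TRPC4beta plus mu-opioid receptor expression; Probe or stimulus: DAMGO in two steps, submaximal then maximal; Dosing: single-point compound dosing; Measured by: Fluo4 calcium-dye fluorescence, kinetic read; Read-out basis: B score from integrated Fluo4 fluorescence ratio.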
TRPC4 act – activators of mouse TRPC4 channel; HEK293 TRPC4beta/mu-opioid, Fluo4 calcium fluorescence; active compounds read high; actives 0.49% (n = 310,000); B-score at 10 µM; Q9QUQ5;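 active = B-score above 5 SD of library B-scores, and initial fluorescence ratio not above library mean plus 5 SD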;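 note: positive B-score marks a calcium rise read as TRPC4 activation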
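Assay system: HEK293 stable line with TRPC4beta plus mu-opioid receptor; schedule: 45 min room-temperature Fluo4 loading, 110 s read; technique: kinetic Fluo4 calcium fluorescence; evaluation: integrated baseline-normalised fluorescence ratio, converted to per-well B score; controls: buffer (low) and maximal DAMGO (high)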
HEK293 MPD ctr – parental HEK293 nonspecific activity of TRPC6 modulators. shares compounds with TRPC6 inhibitor. actives 51% (n = 2,400). membrane potential dye fluorescence. membrane potential signal change, % at 10 µM;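 active = membrane potential signal moves up or down beyond 5 SD from buffer-only wells, on both duplicate plates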
HEK293 MPD ctr 2 – parental HEK293 nonspecific activity of TRPC6 modulators, second screen. actives 14% (n = 2,400). shares compounds with TRPC6 inhibitor. membrane potential dye fluorescence; after compound, maximal acetylcholine stimulation. inhibition, % at 10 µM;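 active = membrane potential signal drops by more than 5 SD from the mean control signal, in both duplicate plates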;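 note: plate controls were acetylcholine ECmax control wells for no effect and buffer only wells for full effect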
TRPC4/MOR mod – selectivity of TRPC6 modulators against mouse TRPC4; shares compounds with TRPC6 inhibitor; HEK293 TRPC4/mu-opioid, membrane potential fluorescence; percent change from control (negative = decrease, positive = increase), % at 10 µM; actives 69% (n = 2,400); AID 488927;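 active = membrane potential signal moved up or down beyond 5 SD of buffer control wells, in both duplicate plates, actives on both sides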;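 note: plate controls were assay buffer wells for no effect and DAMGO maximal-effect wells for full effect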
TRPC4/MOR inh 2 – mouse TRPC4 off-target activity of TRPC6 modulators, second screen. actives 55% (n = 2,400). shares compounds with TRPC6 inhibitor. inhibition, % at 10 µM. HEK293 TRPC4/mu-opioid, membrane potential dye fluorescence; stimulated with maximal-effect DAMGO;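 active = drop in membrane potential signal beyond 5 SD of the control wells in both duplicate plates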;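 note: TRPC4 counter screen for TRPC6 hits run under conditions tuned for TRPC6 not TRPC4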
TRPC6 inh conf – mouse TRPC6 inhibitor confirmation | inhibition, % at 10 µM | AID 488960 | actives 43% (n = 3,300) | HEK293-TRPC6, membrane potential dye, ACh-evoked depolarization | shares compounds with TRPC6 inhibitor;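 active = fluorescence ratio falls more than 5 SD below the full-stimulation control mean, in both duplicate runs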;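 note: integrated fluorescence ratio of peak minus minimum over baseline after agonist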
TRPC6 act confirm – mouse TRPC6 activator confirmation | shares compounds with TRPC6 inhibitor | HEK293-TRPC6 membrane potential dye fluorescence, FDSS | activation, % at 10 µM | actives 11% (n = 2,800) | AID 488961;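 active = ratio signal rise beyond 5 SD above unstimulated control wells' mean, seen in both duplicate runs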;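 note: plate controls were buffer EC0 wells for no effect and acetylcholine ECmax response for full effect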
* hit, by the source's call; i = inactive.

SMILES	TRPC6 activator	TRPC4 potent	TRPC6 inhibitor	TRPC4 block	TRPC4 act	others
Cc1cc(C)nc(NC2=NC3CCCCC3N2)n1 (stereo not given)	i	i	-8.9*	i	i	HEK293 MPD ctr=192%*;HEK293 MPD ctr 2=128%*;TRPC4/MOR mod=-10%*;TRPC4/MOR inh 2=54%*;TRPC6 inh conf=56%*;TRPC6 act confirm=i
CCOC(=O)C1=C(C)NC(C)=C(C(=O)OCC)C1c1sccc1C	i	i	-5.4*	i	i	HEK293 MPD ctr=i;HEK293 MPD ctr 2=i;TRPC4/MOR mod=i;TRPC4/MOR inh 2=40%*;TRPC6 inh conf=i;TRPC6 act confirm=i
COc1ccc(Cl)cc1N/C(N)=N/c1nc(C)cc(C)n1	i	i	-5.6*	-7*	i	HEK293 MPD ctr=i;HEK293 MPD ctr 2=i;TRPC4/MOR mod=-10%*;TRPC4/MOR inh 2=i;TRPC6 inh conf=i;TRPC6 act confirm=i
NCCC(=O)N1c2ccccc2Sc2ccccc21	i	i	i	i	i
O=C(COc1ccccc1)NC1CCCN(Cc2ccccc2F)C1 (stereo not given)	i	i	i	i	i
Cn1c(-c2ccc(F)cc2)cnc1NCc1cc2c(cc1[N+](=O)[O-])OCO2	i	i	-6.2*	i	i	HEK293 MPD ctr=i;HEK293 MPD ctr 2=i;TRPC4/MOR mod=-16%*;TRPC4/MOR inh 2=76%*;TRPC6 inh conf=72%*;TRPC6 act confirm=i
Cc1ccsc1C(=O)C1CCCN(Cc2cccn2-c2ccc(Cl)cn2)C1 (stereo not given)	i	i	-6*	i	i	HEK293 MPD ctr=i;HEK293 MPD ctr 2=i;TRPC4/MOR mod=i;TRPC4/MOR inh 2=90%*;TRPC6 inh conf=54%*
COc1cccc(OCc2cc(C(=O)N3CCC(c4ccncc4)CC3)no2)c1	i	i	i	i	i
CCC1CCCCN1C(=O)CCc1nnc(Cc2cc(OC)ccc2OC)o1 (stereo not given)	i	i	i	i	i
CCn1cc(CN2CCC(n3nccc3NC(=O)Cc3ccccc3)CC2)cn1	i	i	i	i	i
CCOc1ccccc1CSc1nc2ccccc2[nH]1	i	i	-5.8*	i	i	HEK293 MPD ctr=i;HEK293 MPD ctr 2=i;TRPC4/MOR mod=i;TRPC4/MOR inh 2=i;TRPC6 inh conf=i;TRPC6 act confirm=i
Cc1cc(C)c2nc(N3CCC(C(=O)NCc4ccccn4)CC3)sc2c1	i	i	i	i	i
O=C(NCCC1CCCCN1S(=O)(=O)c1ccccc1)C(=O)Nc1ccc(F)cc1F (stereo not given)	i	i	i	i	i
CCOc1ccc(N(CC(=O)NN=C2CCN(C)CC2)S(=O)(=O)c2ccc(Br)cc2)cc1	i	i	i	i	i
CC(=O)NCCn1c(SCc2ccccc2F)nc2ccccc2c1=O	i	i	i	i	i
COc1c(/C=C2\SC(=Nc3ccccc3Cl)NC2=O)cccc1[N+](=O)[O-]	i	i	i	i	i
CCOC(=O)c1[nH]ncc1CN1CCCC(C(=O)c2ccc(SC)cc2)C1 (stereo not given)	i	i	-5.7*	i	i	HEK293 MPD ctr=i;HEK293 MPD ctr 2=i;TRPC4/MOR mod=11%*;TRPC4/MOR inh 2=30%*;TRPC6 inh conf=i
CC(C)n1c(=NC(=O)c2ccco2)c(C#N)cc2c(=O)n3ccccc3cc21	i	i	-6.1*	i	i	HEK293 MPD ctr=-86%*;HEK293 MPD ctr 2=i;TRPC4/MOR mod=-24%*;TRPC4/MOR inh 2=i;TRPC6 inh conf=i;TRPC6 act confirm=i
CC(=O)Oc1cc2c3c(c1)/C(=C1/SC(=S)NC1=O)C(=O)N3C(C)(C)C=C2C	i	i	-5.7*	i	i	HEK293 MPD ctr=-112%*;HEK293 MPD ctr 2=i;TRPC4/MOR mod=-28%*;TRPC4/MOR inh 2=83%*;TRPC6 inh conf=58%*;TRPC6 act confirm=i
C/C(=N\NC(=O)c1cccc(S(=O)(=O)N2CCOCC2)c1)c1cc2ccccc2o1	i	i	i	i	i
CCN1CCN(CCCNC(=O)c2ccc3c(c2)N(Cc2ccc(C)cc2)CCS3)CC1	i	i	-5.2*	i	i	HEK293 MPD ctr=i;HEK293 MPD ctr 2=i;TRPC4/MOR mod=i;TRPC4/MOR inh 2=74%*;TRPC6 inh conf=57%*;TRPC6 act confirm=i
O=c1[nH]c2ccc(NCc3ccc(OCc4ccccc4Cl)cc3)cc2[nH]1	i	i	i	i	i
CCN1CCN(c2c(Cl)cccc2NC(=O)c2ccc3nsnc3c2)CC1	i	19*	-9.6*	i	63*	HEK293 MPD ctr=-206%*;HEK293 MPD ctr 2=i;TRPC4/MOR mod=-36%*;TRPC4/MOR inh 2=64%*;TRPC6 inh conf=48%*;TRPC6 act confirm=i
CCOC(=O)CCn1nc(-c2ccc(C)cc2)c2ccccc2c1=O	i	i	-5.5*	i	i	HEK293 MPD ctr=180%*;HEK293 MPD ctr 2=i;TRPC4/MOR mod=42%*;TRPC4/MOR inh 2=i;TRPC6 inh conf=54%*
O=C(NC1CCCC1)C(=O)N(c1ccccc1F)C(C(=O)NCC1CCCO1)c1cccs1 (stereo not given)	i	i	i	i	i
SMILES	TRPC6 activator	TRPC4 potent	TRPC6 inhibitor	TRPC4 block	TRPC4 act	others
COc1cccc(CC2(CO)CCCN(Cc3ccc4c(c3)OCCO4)C2)c1 (stereo not given)	i	i	i	i	i
CN(C)CCCN(C(=O)c1cc2ccccc2oc1=O)c1nc2c(F)cccc2s1	i	i	-6.5*	i	i	HEK293 MPD ctr=i;HEK293 MPD ctr 2=i;TRPC4/MOR mod=-22%*;TRPC4/MOR inh 2=88%*;TRPC6 inh conf=70%*;TRPC6 act confirm=i
CN1CCN(CC(=O)Nc2cc(N(C)C)nc3ccccc23)CC1	i	i	-6.8*	i	i	HEK293 MPD ctr=-154%*;HEK293 MPD ctr 2=i;TRPC4/MOR mod=-26%*;TRPC4/MOR inh 2=44%*;TRPC6 inh conf=i;TRPC6 act confirm=i
O=C1N/C(=N\S(=O)(=O)Cc2ccccc2)S/C1=C/c1cc([N+](=O)[O-])ccc1O	13*	i	i	i	i	HEK293 MPD ctr=177%*;HEK293 MPD ctr 2=i;TRPC4/MOR mod=33%*;TRPC4/MOR inh 2=i;TRPC6 inh conf=i;TRPC6 act confirm=122%*
Cn1cccc1/C=C1\CC(C(C)(C)C)C/C(=C\c2cccn2C)C1=O (stereo not given)	30*	i	i	i	i	HEK293 MPD ctr=182%*;HEK293 MPD ctr 2=i;TRPC4/MOR mod=i;TRPC4/MOR inh 2=i;TRPC6 inh conf=i;TRPC6 act confirm=i
COc1cccc2sc(N(CCN(C)C)C(=O)c3ccc(S(=O)(=O)N4CCCC4)cc3)nc12	i	i	i	i	i
O=c1c(Cl)c(N2CCN(c3ccc(F)cc3)CC2)cnn1C12CC3CC(CC(C3)C1)C2	i	10*	i	i	i
N#Cc1c(-c2ccccc2)nc(SCC(=O)NC2CCCCC2)[nH]c1=O	i	i	i	i	i
COCCN(C(=O)CSc1nnc(-c2ccccc2C)n1C)c1c(N)n(Cc2ccccc2)c(=O)[nH]c1=O	i	i	i	i	i
CCc1cc2c(CN3CCN(CCO)CC3)cc(=O)oc2cc1O	i	i	i	i	i
Nc1c2c(nc3sc4c(c13)CCCC4)CCCCCC2	i	i	i	i	i
CCOc1ccccc1/C=C/C(=O)NCC(=O)N1CCC(N(C)C2CCCCC2C)CC1 (stereo not given)	i	i	i	i	i
O=C(C[N+]1(CC#Cc2ccccc2)CCCCC1)c1ccccc1	i	i	i	i	i
CCN1CCN(C(=O)c2ccc(C)c(S(=O)(=O)Nc3cccc(C)c3)c2)CC1	i	i	-5.8*	i	i	HEK293 MPD ctr=i;HEK293 MPD ctr 2=i;TRPC4/MOR mod=i;TRPC4/MOR inh 2=i;TRPC6 inh conf=i;TRPC6 act confirm=i
CCC(=O)Nc1cc(C(=O)OCC(=O)c2ccccc2)ccc1C	i	i	i	i	i
